Assay results as given in ChEMBL document CHEMBL3877308, “Design, synthesis and in vitro biological evaluation of oligopeptides targeting E. coli type I signal peptidase (LepB)” (Bioorg Med Chem, 2017).
pIC50: −log10 of the molar value. ≈ marks a conversion by molar mass, not a printed value.

Columns and labels:
Staphylococcus aureus = assay: Antibacterial activity against wild type Staphylococcus aureus ATCC 29213 after 16 to 20 hrs by broth microdilution assay; format: functional
Summary of the method: (§1)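 MIC by broth microdilution in cation-adjusted Mueller-Hinton II medium, following EUCAST and CLSI guidelines; panel of Gram-negative strains plus S. aureus ATCC 29213.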

Escherichia coli [1] = assay: Antibacterial activity against wild type Escherichia coli ATCC 25922 after 16 to 20 hrs by broth microdilution assay; format: functional; summary of the method: as §1
[2] = biological target: Signal peptidase I (Escherichia coli K-12) (UniProt P00803); assay: Inhibition of full length Escherichia coli His6-tagged LepB expressed in Escherichia coli C43(DE3) assessed as residual activity at 62.5 uM using dabcyl-VEVGGTATAGAFSRPGLE-(EDANS) as substrate preincubated for 10 mins followed by substrate addition measured for 2 hrs by FRET assay relative to control
Chain of Signal peptidase I (Escherichia coli K-12) (P00803 whole entry): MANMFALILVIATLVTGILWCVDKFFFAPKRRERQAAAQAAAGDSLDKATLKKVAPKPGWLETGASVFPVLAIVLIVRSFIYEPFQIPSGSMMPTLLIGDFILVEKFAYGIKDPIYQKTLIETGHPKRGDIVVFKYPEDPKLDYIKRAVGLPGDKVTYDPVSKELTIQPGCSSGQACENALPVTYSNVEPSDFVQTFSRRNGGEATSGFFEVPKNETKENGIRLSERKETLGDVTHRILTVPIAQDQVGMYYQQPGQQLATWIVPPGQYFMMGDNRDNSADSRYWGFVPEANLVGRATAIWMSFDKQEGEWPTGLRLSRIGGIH
Summary of the method: (§2)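 Enzyme came from the membrane fraction, extracted with 1% reduced Triton X-100 and purified by metal-chelation chromatography in 0.5% detergent. FRET pair was dabcyl acceptor and EDANS donor. EcLepB (final about 50 nM) was pre-incubated with compound 10 min at 22 °C. Reaction was then run with 8 µM substrate, following the linear fluorescence increase at 22 °C for 2 h.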

Acinetobacter baumannii = assay: Antibacterial activity against wild type Acinetobacter baumannii ATCC 19606 after 16 to 20 hrs by broth microdilution assay; format: functional; summary of the method: as §1
[3] = biological target: Signal peptidase I (Escherichia coli K-12) (UniProt P00803); assay: Inhibition of full length Escherichia coli His6-tagged LepB expressed in Escherichia coli C43(DE3) assessed as residual activity at 0.1220703 uM using dabcyl-VEVGGTATAGAFSRPGLE-(EDANS) as substrate preincubated for 10 mins followed by substrate addition measured for 2 hrs by FRET assay relative to control; summary of the method: as §2
[4] = biological target: Signal peptidase I (Escherichia coli K-12) (UniProt P00803); assay: Inhibition of full length Escherichia coli His6-tagged LepB expressed in Escherichia coli C43(DE3) assessed as residual activity at 31.25 uM using dabcyl-VEVGGTATAGAFSRPGLE-(EDANS) as substrate preincubated for 10 mins followed by substrate addition measured for 2 hrs by FRET assay relative to control; summary of the method: as §2
[5] = biological target: Signal peptidase I (Escherichia coli K-12) (UniProt P00803); assay: Inhibition of full length Escherichia coli His6-tagged LepB expressed in Escherichia coli C43(DE3) assessed as residual activity at 500 uM using dabcyl-VEVGGTATAGAFSRPGLE-(EDANS) as substrate preincubated for 10 mins followed by substrate addition measured for 2 hrs by FRET assay relative to control; summary of the method: as §2
[6] = biological target: Signal peptidase I (Escherichia coli K-12) (UniProt P00803); assay: Inhibition of full length Escherichia coli His6-tagged LepB expressed in Escherichia coli C43(DE3) at 100 uM using dabcyl-VEVGGTATAGAFSRPGLE-(EDANS) as substrate preincubated for 10 mins followed by substrate addition measured for 2 hrs by FRET assay relative to control; summary of the method: as §2
Pseudomonas aeruginosa [7] = assay: Antibacterial activity against wild type Pseudomonas aeruginosa PAO750 harboring efflux defective mutant after 16 to 20 hrs by broth microdilution assay; format: functional
Summary of the method: (§3)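 Broth microdilution MIC in cation-adjusted Mueller-Hinton II medium, following EUCAST and CLSI guidelines; tested on a panel of Gram-negative strains plus S. aureus ATCC 29213 (wild-type).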

[8] = biological target: Signal peptidase I (Escherichia coli K-12) (UniProt P00803); assay: Inhibition of full length Escherichia coli His6-tagged LepB expressed in Escherichia coli C43(DE3) assessed as residual activity at 250 uM using dabcyl-VEVGGTATAGAFSRPGLE-(EDANS) as substrate preincubated for 10 mins followed by substrate addition measured for 2 hrs by FRET assay relative to control; summary of the method: as §2
[9] = biological target: Signal peptidase I (Escherichia coli K-12) (UniProt P00803); assay: Inhibition of full length Escherichia coli His6-tagged LepB expressed in Escherichia coli C43(DE3) assessed as residual activity at 0.4882812 uM using dabcyl-VEVGGTATAGAFSRPGLE-(EDANS) as substrate preincubated for 10 mins followed by substrate addition measured for 2 hrs by FRET assay relative to control; summary of the method: as §2
[10] = biological target: Signal peptidase I (Escherichia coli K-12) (UniProt P00803); assay: Inhibition of full length Escherichia coli His6-tagged LepB expressed in Escherichia coli C43(DE3) assessed as residual activity at 0.241406 uM using dabcyl-VEVGGTATAGAFSRPGLE-(EDANS) as substrate preincubated for 10 mins followed by substrate addition measured for 2 hrs by FRET assay relative to control; summary of the method: as §2
[11] = biological target: Signal peptidase I (Escherichia coli K-12) (UniProt P00803); assay: Inhibition of full length Escherichia coli His6-tagged LepB expressed in Escherichia coli C43(DE3) assessed as residual activity at 1.953125 uM using dabcyl-VEVGGTATAGAFSRPGLE-(EDANS) as substrate preincubated for 10 mins followed by substrate addition measured for 2 hrs by FRET assay relative to control; summary of the method: as §2
[12] = biological target: Signal peptidase I (Escherichia coli K-12) (UniProt P00803); assay: Inhibition of full length Escherichia coli His6-tagged LepB expressed in Escherichia coli C43(DE3) assessed as residual activity at 125 uM using dabcyl-VEVGGTATAGAFSRPGLE-(EDANS) as substrate preincubated for 10 mins followed by substrate addition measured for 2 hrs by FRET assay relative to control; summary of the method: as §2
[13] = biological target: Signal peptidase I (Escherichia coli K-12) (UniProt P00803); assay: Inhibition of full length Escherichia coli His6-tagged LepB expressed in Escherichia coli C43(DE3) assessed as residual activity at 0.9765625 uM using dabcyl-VEVGGTATAGAFSRPGLE-(EDANS) as substrate preincubated for 10 mins followed by substrate addition measured for 2 hrs by FRET assay relative to control; summary of the method: as §2
Escherichia coli [14] = assay: Antibacterial activity against Escherichia coli CH3130 harboring tolC deletion mutant after 16 to 20 hrs by broth microdilution assay; format: functional; summary of the method: as §3
Pseudomonas aeruginosa [15] = assay: Antibacterial activity against wild type Pseudomonas aeruginosa PAO1 after 16 to 20 hrs by broth microdilution assay; format: functional; summary of the method: as §1
Signal peptidase I [16] = biological target: T1, Signal peptidase I (Escherichia coli K-12, UniProt P00803); assay: Inhibition of full length Escherichia coli His6-tagged LepB expressed in Escherichia coli C43(DE3) using dabcyl-VEVGGTATAGAFSRPGLE-(EDANS) as substrate preincubated for 10 mins followed by substrate addition measured for 2 hrs by FRET assay
T1 sequence (P00803 whole entry): as above
Summary of the method: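 Enzyme extracted from the membrane fraction with 1% reduced Triton X-100 and purified by metal-chelation chromatography in 0.5% detergent. Enzyme (final ~50 nM) was pre-incubated with compound for 10 min at 22 °C. The linear rise in EDANS donor fluorescence (dabcyl acceptor) was then followed at 22 °C for 2 h. IC50 came from non-linear regression of sigmoidal rate-versus-concentration curves.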

[17] = biological target: Signal peptidase I (Escherichia coli K-12) (UniProt P00803); assay: Inhibition of full length Escherichia coli His6-tagged LepB expressed in Escherichia coli C43(DE3) assessed as residual activity at 3.90625 uM using dabcyl-VEVGGTATAGAFSRPGLE-(EDANS) as substrate preincubated for 10 mins followed by substrate addition measured for 2 hrs by FRET assay relative to control; summary of the method: as §2
[18] = biological target: Signal peptidase I (Escherichia coli K-12) (UniProt P00803); assay: Inhibition of full length Escherichia coli His6-tagged LepB expressed in Escherichia coli C43(DE3) assessed as residual activity at 15.625 uM using dabcyl-VEVGGTATAGAFSRPGLE-(EDANS) as substrate preincubated for 10 mins followed by substrate addition measured for 2 hrs by FRET assay relative to control; summary of the method: as §2
[19] = biological target: Signal peptidase I (Escherichia coli K-12) (UniProt P00803); assay: Inhibition of full length Escherichia coli His6-tagged LepB expressed in Escherichia coli C43(DE3) assessed as residual activity at 7.8125 uM using dabcyl-VEVGGTATAGAFSRPGLE-(EDANS) as substrate preincubated for 10 mins followed by substrate addition measured for 2 hrs by FRET assay relative to control; summary of the method: as §2
Klebsiella pneumoniae = assay: Antibacterial activity against wild type Klebsiella pneumoniae […] after 16 to 20 hrs by broth microdilution assay; format: functional; summary of the method: as §1
[20] = biological target: Signal peptidase I (Escherichia coli K-12) (UniProt P00803); assay: Inhibition of full length Escherichia coli His6-tagged LepB expressed in Escherichia coli C43(DE3) assessed as residual activity at 1000 uM using dabcyl-VEVGGTATAGAFSRPGLE-(EDANS) as substrate preincubated for 10 mins followed by substrate addition measured for 2 hrs by FRET assay relative to control; summary of the method: as §2
Signal peptidase I [21] = biological target: T1, Signal peptidase I; assay: Inhibition of full length Escherichia coli His6-tagged LepB expressed in Escherichia coli C43(DE3) using dabcyl-VEVGGTATAGAFSRPGLE-(EDANS) as substrate preincubated for 10 mins followed by substrate addition measured after […] by FRET assay
Escherichia coli [22] = assay: Antibacterial activity against Escherichia coli D22 harboring lpxC mutant after 16 to 20 hrs by broth microdilution assay; format: functional; summary of the method: as §3

CCCCCCCCCC(=O)N1CCC[C@H]1C(=O)N[C@H](C(=O)N[C@@H](C)C(=O)N[C@@H](CC(N)=O)C(=O)N[C@@H](C)C=O)[C@H](C)O
MIC (Staphylococcus aureus): > 128 µg/mL
MIC (Escherichia coli [1]): > 128 µg/mL
Activity [2]: -0.871%
MIC (Acinetobacter baumannii): > 128 µg/mL
Activity [3]: 77.4%
Activity [4]: 6.54%
Activity [5]: -4.44%
inhibition [6]: 100%
MIC (Pseudomonas aeruginosa [7]): 128 µg/mL (≈ 210 µM)
Activity [8]: -6.1%
Activity [9]: 64.5%
Activity [10]: 72.6%
Activity [11]: 43.6%
Activity [12]: -3.34%
Activity [13]: 48.7%
MIC (Escherichia coli [14]): > 128 µg/mL
MIC (Pseudomonas aeruginosa [15]): > 128 µg/mL
pIC50 (Signal peptidase I [16]): 5.92
Activity [17]: 34.7%
Activity [18]: 13%
Activity [19]: 20.9%
MIC (Klebsiella pneumoniae): > 128 µg/mL
Activity [20]: -5.5%
pIC50 (Signal peptidase I [21]): 5.19
MIC (Escherichia coli [22]): > 128 µg/mL
